Converted amounts (≈) assume the structure as drawn. The source made the active and inactive calls. No cut-off for these calls is given here.
Experiments:
Mus musculus [1] = assay: Anticonvulsant activity against subcutaneous pentylenetetrazole-induced seizures in mouse at 300 mg/kg, ip; assay type: functional, organism-based; set-up: dose 300 mg/kg
Mus musculus [2] = assay: Anticonvulsant activity against maximal electroshock-induced seizures in mouse at 300 mg/kg, ip; assay type: functional, organism-based; set-up: dose 300 mg/kg
Enterococcus [3] = assay: Antibacterial activity against vancomycin-resistant Enterococcus clinical isolate after 18 hrs by NCCLS M7-A4 method; assay type: functional
Summary of the method: (§1)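 Test compounds dissolved in 80% DMSO in water. Clinical isolates came from a MRSA reference laboratory culture collection. Final inoculum 10^7 CFU/ml, incubated 35 °C for 18 h. MIC taken as the lowest concentration completely inhibiting growth. Reference strains S. aureus ATCC 25923, S. epidermidis ATCC 12228 and E. faecalis ATCC 29212 served as test controls.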

Staphylococcus [4] = assay: Antibacterial activity against methicillin-resistant coagulase-negative Staphylococcus clinical isolate after 18 hrs by NCCLS M7-A4 method; assay type: functional; summary of the method: as §1
Escherichia coli = assay: Antibacterial activity against Escherichia coli ATCC 25922 after 18 hrs by NCCLS M7-A4 method; assay type: functional, organism-based
Summary of the method: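 Reference E. coli strain tested by NCCLS/CLSI agar dilution. Compounds were in 80% DMSO in water over a 0.12–16 dilution range, incubated at 35 °C for 18 h.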

Enterococcus faecalis = assay: Antibacterial activity against Enterococcus faecalis ATCC 29212 after 18 hrs by NCCLS M7-A4 method; assay type: functional, organism-based
Summary of the method: (§2)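 Agar dilution on Mueller–Hinton agar, following NCCLS (now CLSI) guidance. Test compounds were dissolved in 80% DMSO in water and tested at 0.12 to 16. Plates were incubated at 35 °C for 18 h. The MIC was the lowest concentration giving complete growth inhibition.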

[5] = tested on: Staphylococcus epidermidis; assay: Antibacterial activity against Staphylococcus epidermidis ATCC 12228 after 18 hrs by NCCLS M7-A4 method; assay type: functional, organism-based; summary of the method: as §2
Haemophilus influenzae [6] = assay: Antibacterial activity against Haemophilus influenzae clinical isolate after 18 hrs by NCCLS M7-A4 method; assay type: functional
Summary of the method: (§3)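 Agar dilution on Mueller–Hinton agar with 5% sheep blood, per NCCLS/CLSI. Compounds were dissolved in 80% DMSO in water and tested over 0.12–16. Incubation was 35 °C for 18 h. MIC was read as the lowest concentration completely inhibiting growth. Line 4 used clinical isolates (n = 7 for H. influenzae).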

Enterococcus [7] = assay: Antibacterial activity against vancomycin-sensitive Enterococcus clinical isolate after 18 hrs by NCCLS M7-A4 method; assay type: functional; summary of the method: as §1
Staphylococcus [8] = assay: Antibacterial activity against methicillin-sensitive coagulase-negative Staphylococcus clinical isolate after 18 hrs by NCCLS M7-A4 method; assay type: functional; summary of the method: as §1
Staphylococcus aureus [9] = assay: Antibacterial activity against Staphylococcus aureus ATCC 25923 after 18 hrs by NCCLS M7-A4 method; assay type: functional, organism-based; summary of the method: as §2
Haemophilus influenzae [10] = assay: Antibacterial activity against Haemophilus influenzae ATCC 49247 after 18 hrs by NCCLS M7-A4 method; assay type: functional, organism-based; summary of the method: as §3
Staphylococcus aureus [11] = assay: Antibacterial activity against methicillin-resistant Staphylococcus aureus clinical isolate after 18 hrs by NCCLS M7-A4 method; assay type: functional; summary of the method: as §1
Mus musculus [12] = assay: Anticonvulsant activity against subcutaneous pentylenetetrazole-induced seizures in mouse at <=100 mg/kg, ip; assay type: functional, organism-based
Mus musculus [13] = assay: Anticonvulsant activity against maximal electroshock-induced seizures in mouse at <=100 mg/kg, ip; assay type: functional, organism-based
Mus musculus [14] = assay: Anticonvulsant activity against subcutaneous pentylenetetrazole-induced seizures in mouse at >100 to 300 mg/kg, ip; assay type: functional, organism-based; set-up: dose 300 mg/kg
Streptococcus pneumoniae = assay: Antibacterial activity against Streptococcus pneumoniae clinical isolate after 18 hrs by NCCLS M7-A4 method; assay type: functional; summary of the method: as §3
Staphylococcus aureus [15] = assay: Antibacterial activity against methicillin-susceptible Staphylococcus aureus clinical isolate after 18 hrs by NCCLS M7-A4 method; assay type: functional; summary of the method: as §1

For `CCOC(=O)C1C(=O)C=C(Nc2ccc(F)cc2)CC1c1ccccc1` (stereo not drawn), the Activity (Mus musculus [1]) was “inactive” and the Activity (Mus musculus [2]) was “inactive”.
For `CC(=O)NC[C@H]1CN(c2ccc(N3CCOCC3)c(F)c2)C(=O)O1` [LINEZOLID], the MIC (Enterococcus [3]) was 1 µg/mL (≈ 2.96 µM), the MIC (Staphylococcus [4]) was 0.5 µg/mL (≈ 1.48 µM) and the Activity (Escherichia coli) was “inactive”. The Activity (Enterococcus faecalis) was “inactive”, the Activity [5] was “inactive” and the MIC (Haemophilus influenzae [6]) was 8 µg/mL (≈ 23.7 µM). The MIC (Enterococcus [7]) was 1 µg/mL (≈ 2.96 µM), the MIC (Staphylococcus [8]) was 0.5 µg/mL (≈ 1.48 µM) and the Activity (Staphylococcus aureus [9]) was “inactive”. The Activity (Haemophilus influenzae [10]) was “inactive” and the MIC (Staphylococcus aureus [11]) was 0.5 µg/mL (≈ 1.48 µM).
For `CCOC(=O)C1C(=O)C=C(Nc2cccc(Cl)c2)CC1C` (stereo not drawn), the Activity (Mus musculus [12]) was “Active” and the Activity (Mus musculus [13]) was “Active”.
In the case of `COC(=O)C1C(=O)C=C(Nc2ccc(F)cc2)CC1c1ccccc1` (stereo not drawn), the Activity (Mus musculus [1]) was “inactive” and the Activity (Mus musculus [2]) was “inactive”.
With `COC(=O)C1C(=O)C=C(Nc2ccc(N3CCOCC3)c(F)c2)CC1c1ccccc1` (stereo not drawn) the Activity (Mus musculus [1]) was “inactive” and the Activity (Mus musculus [2]) was “inactive”.
`CCOC(=O)C1C(=O)C=C(Nc2ccc(Br)cc2)CC1C` (stereo not drawn) was tested, and the Activity (Mus musculus [12]) was “Active” and the Activity (Mus musculus [13]) was “Active”.
In the case of `COC(=O)C1C(=O)C=C(Nc2ccccc2)CC1c1ccccc1` (stereo not drawn), the Activity (Mus musculus [14]) was “Active”.
For `COC(=O)C1C(=O)C=C(Nc2ccc(N3CCOCC3)c(F)c2)CC1C` (stereo not drawn), the Activity (Mus musculus [1]) was “inactive” and the Activity (Mus musculus [2]) was “inactive”.
In the case of `CN[C@H](CC(C)C)C(=O)N[C@H]1C(=O)N[C@@H](CC(N)=O)C(=O)N[C@H]2C(=O)N[C@H]3C(=O)N[C@H](C(=O)N[C@H](C(=O)O)c4cc(O)cc(O)c4-c4cc3ccc4O)[C@H](O)c3ccc(c(Cl)c3)Oc3cc2cc(c3O[C@@H]2O[C@H](CO)[C@@H](O)[C@H](O)[C@H]2O[C@H]2C[C@](C)(N)[C@H](O)[C@H](C)O2)Oc2ccc(cc2Cl)[C@H]1O` [VANCOMYCIN], the MIC (Enterococcus [3]) was 8 µg/mL (≈ 5.52 µM), the MIC (Staphylococcus [4]) was 2 µg/mL (≈ 1.38 µM) and the Activity (Escherichia coli) was “inactive”. For the same compound, the Activity (Enterococcus faecalis) was “inactive”, the Activity [5] was “inactive” and the MIC (Haemophilus influenzae [6]) was over 32 µg/mL. The MIC (Enterococcus [7]) was 1 µg/mL (≈ 0.69 µM), the MIC (Staphylococcus [8]) was 1 µg/mL (≈ 0.69 µM) and the MIC (Streptococcus pneumoniae) was 0.25 µg/mL (≈ 0.173 µM). For the same compound, the Activity (Staphylococcus aureus [9]) was “inactive” and the Activity (Haemophilus influenzae [10]) was “inactive”.
For `COC(=O)C1C(=O)C=C(N2CCN(c3ccc([N+](=O)[O-])cc3F)CC2)CC1c1ccccc1` (stereo not drawn), the Activity (Mus musculus [1]) was “inactive” and the Activity (Mus musculus [2]) was “inactive”.
`COC(=O)C1C(=O)C=C(NCCc2ccccc2)CC1c1ccccc1` (stereo not drawn) was tested, and the Activity (Mus musculus [1]) was “inactive” and the Activity (Mus musculus [2]) was “inactive”.
`CCOC(=O)C1C(=O)C=C(Nc2ccc(Cl)cn2)CC1c1ccccc1` (stereo not drawn) was tested, and the Activity (Mus musculus [1]) was “inactive” and the Activity (Mus musculus [2]) was “inactive”.
In the case of `CCN(CC)C1=CC(=O)C(C(=O)OC)C(c2ccccc2)C1` (stereo not drawn), the Activity (Mus musculus [1]) was “inactive” and the Activity (Mus musculus [2]) was “inactive”.
For `CCOC(=O)C1C(=O)C=C(Nc2ccc(Br)cc2)CC1c1ccccc1` (stereo not drawn), the Activity (Mus musculus [1]) was “inactive” and the Activity (Mus musculus [2]) was “inactive”.
For `COC(=O)C1C(=O)C=C(N2CCCC2)CC1c1ccccc1` (stereo not drawn), the Activity (Mus musculus [1]) was “inactive” and the Activity (Mus musculus [2]) was “inactive”.
With `CCOC(=O)C1C(=O)C=C(N2CCN(c3ccc([N+](=O)[O-])cc3F)CC2)CC1C` (stereo not drawn) the Activity (Mus musculus [1]) was “inactive” and the Activity (Mus musculus [2]) was “inactive”.
With `CCOC(=O)C1C(=O)C=C(NCCc2ccccc2)CC1C` (stereo not drawn) the Activity (Mus musculus [13]) was “Active”.
`COC(=O)C1C(=O)C=C(NC[C@H]2CN(c3ccc(N4CCOCC4)c(F)c3)C(=O)O2)CC1c1ccccc1` (stereo partly drawn) was tested, and the Activity (Escherichia coli) was “inactive”, the Activity (Enterococcus faecalis) was “inactive” and the Activity [5] was “inactive”. For the same compound, the MIC (Staphylococcus aureus [15]) was over 16 µg/mL, the MIC (Haemophilus influenzae [6]) was over 16 µg/mL and the MIC (Enterococcus [7]) was over 16 µg/mL. For the same compound, the MIC (Staphylococcus [8]) was over 16 µg/mL, the MIC (Streptococcus pneumoniae) was over 16 µg/mL and the Activity (Mus musculus [1]) was “inactive”. The Activity (Staphylococcus aureus [9]) was “inactive”, the Activity (Haemophilus influenzae [10]) was “inactive” and the Activity (Mus musculus [2]) was “inactive”.
With `CCOC(=O)C1C(=O)C=C(NCCCCc2ccccc2)CC1c1ccccc1` (stereo not drawn) the Activity (Mus musculus [1]) was “inactive” and the Activity (Mus musculus [2]) was “inactive”.
For `CCOC(=O)C1C(=O)C=C(NCCCc2ccccc2)CC1c1ccccc1` (stereo not drawn), the Activity (Mus musculus [1]) was “inactive” and the Activity (Mus musculus [2]) was “inactive”.
With `CCOC(=O)C1C(=O)C=C(Nc2ccccc2)CC1c1ccccc1` (stereo not drawn) the Activity (Mus musculus [1]) was “inactive” and the Activity (Mus musculus [2]) was “inactive”.

Reference: ChEMBL document CHEMBL1137699, “Synthesis, antibacterial and anticonvulsant evaluations of some cyclic enaminones” (Eur J Med Chem, 2009)
